Measured values as given in ChEMBL document CHEMBL2429728, “Novel Macrocyclic Amidinoureas: Potent Non-Azole Antifungals Active against Wild-Type and Resistant Candida Species” (2013).

How the values were obtained:
Type in all cases: functional
Candida tropicalis [1] = test: Antifungal activity against Candida tropicalis ATCC 200956 after 24 hrs by visually and spectrophotometric analysis; conditions: ATCC 200956, 24 h
In short: (§1)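 Read-out is MIC90 in μg/mL, scored at 24 h both by eye and spectrophotometrically. The panel is Candida isolates that earlier reports describe as amphotericin B-resistant, with amphotericin B run alongside as the reference drug.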

Clavispora lusitaniae [2] = test: Antifungal activity against Candida lusitaniae ATCC 60247 after 24 hrs by visually and spectrophotometric analysis; conditions: ATCC 60247, 24 h; in short: as §1
Clavispora lusitaniae [3] = test: Antifungal activity against Candida lusitaniae ATCC 24348 after 24 hrs by visually and spectrophotometric analysis; conditions: ATCC 24348, 24 h; in short: as §1
Clavispora lusitaniae [4] = test: Antifungal activity against Candida lusitaniae ATCC 200953 after 24 hrs by visually and spectrophotometric analysis; in short: as §1
Clavispora lusitaniae [5] = test: Antifungal activity against Candida lusitaniae ATCC 200952 after 24 hrs by visually and spectrophotometric analysis; in short: as §1
Clavispora lusitaniae [6] = test: Antifungal activity against Candida lusitaniae ATCC 200951 after 24 hrs by visually and spectrophotometric analysis; in short: as §1
Clavispora lusitaniae [7] = test: Antifungal activity against Candida lusitaniae ATCC 200950 after 24 hrs by visually and spectrophotometric analysis; conditions: ATCC 200950, 24 h; in short: as §1
Candida albicans [8] = test: Antifungal activity against Candida albicans ATCC 200955 after 24 hrs by visually and spectrophotometric analysis; conditions: ATCC 200955, 24 h
In short: (§2)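 Endpoint is MIC90, in μg/mL, read at 24 h by both visual inspection and spectrophotometry.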

Nakaseomyces glabratus [9] = test: Antifungal activity against fluconazole-resistant Candida glabrata DSY2271 increase expressing of CgCDR2 genes after 24 hrs by visually and spectrophotometric analysis; conditions: DSY2271, 24 h; in short: as §2
Nakaseomyces glabratus [10] = test: Antifungal activity against fluconazole-resistant Candida glabrata DSY2254 increase expressing of CgCDR1 and CgCDR2 genes after 24 hrs by visually and spectrophotometric analysis; conditions: DSY2254, 24 h; in short: as §2
Nakaseomyces glabratus [11] = test: Antifungal activity against fluconazole-resistant Candida glabrata DSY756 increase expressing of CgCDR1, CgCDR2, and CgSNQ2 genes after 24 hrs by visually and spectrophotometric analysis; conditions: DSY756, 24 h; in short: as §2
Nakaseomyces glabratus [12] = test: Antifungal activity against fluconazole-resistant Candida glabrata DSY754 increase expressing of CgCDR1 gene after 24 hrs by visually and spectrophotometric analysis; conditions: DSY754, 24 h; in short: as §2
Nakaseomyces glabratus [13] = test: Antifungal activity against fluconazole-resistant Candida glabrata DSY530 increase expressing of CgCDR1 gene after 24 hrs by visually and spectrophotometric analysis; conditions: DSY530, 24 h; in short: as §2
Candida albicans [14] = test: Antifungal activity against fluconazole-resistant Candida albicans DSY751 harboring ERG11 gene mutant and increase expressing of MDR1 gene after 24 hrs by visually and spectrophotometric analysis; conditions: DSY751, 24 h; in short: as §2
Candida albicans [15] = test: Antifungal activity against fluconazole-resistant Candida albicans DSY775 harboring ERG11 gene mutant and increase expressing of CDR1 and CDR2 genes after 24 hrs by visually and spectrophotometric analysis; conditions: DSY775, 24 h; in short: as §2
Candida albicans [16] = test: Antifungal activity against fluconazole-resistant Candida albicans DSY735 expressing high level of CDR1 and CDR2 genes after 24 hrs by visually and spectrophotometric analysis; conditions: DSY735, 24 h; in short: as §2
Candida albicans [17] = test: Antifungal activity against fluconazole-resistant Candida albicans DSY292 harboring ERG11 gene mutant and increase expressing of MDR1 gene after 24 hrs by visually and spectrophotometric analysis; conditions: DSY292, 24 h; in short: as §2
Candida albicans [18] = test: Antifungal activity against fluconazole-resistant Candida albicans DSY348 harboring ERG11 gene mutant and increase expressing of CDR1 and CDR2 genes after 24 hrs by visually and spectrophotometric analysis; conditions: DSY348, 24 h; in short: as §2
Candida albicans [19] = test: Antifungal activity against fluconazole-resistant Candida albicans DSY289 harboring ERG11 gene mutant and increase expressing of CDR1 and CDR2 genes after 24 hrs by visually and spectrophotometric analysis; conditions: DSY289, 24 h; in short: as §2
Candida albicans [20] = test: Antifungal activity against fluconazole-resistant Candida albicans DSY296 harboring ERG11 gene mutant and increase expressing of CDR1 and CDR2 genes after 24 hrs by visually and spectrophotometric analysis; conditions: DSY296, 24 h; in short: as §2
Candida albicans [21] = test: Antifungal activity against fluconazole-resistant Candida albicans DSY284 harboring ERG11 gene mutant and increase expressing of CDR1 and CDR2 genes after 24 hrs by visually and spectrophotometric analysis; conditions: DSY284, 24 h; in short: as §2
Nakaseomyces glabratus [22] = test: Antifungal activity against wild type Candida glabrata after 24 hrs by visually and spectrophotometric analysis
Kluyveromyces marxianus = test: Antifungal activity against wild type Candida kefyr after 24 hrs by visually and spectrophotometric analysis
Candida tropicalis [23] = test: Antifungal activity against wild type Candida tropicalis after 24 hrs by visually and spectrophotometric analysis
Candida parapsilosis = test: Antifungal activity against wild type Candida parapsilosis ATCC 34136 after 24 hrs by visually and spectrophotometric analysis; conditions: Lodderomyces parapsilosis, ATCC 34136, 24 h
Pichia kudriavzevii = test: Antifungal activity against wild type Candida krusei ATCC 14243 after 24 hrs by visually and spectrophotometric analysis; conditions: ATCC 14243, 24 h
[24] = test system: Meyerozyma guilliermondii; test: Antifungal activity against wild type Candida guilliermondii after 24 hrs by visually and spectrophotometric analysis
Candida albicans [25] = test: Antifungal activity against wild type Candida albicans ATCC 60193 after 24 hrs by visually and spectrophotometric analysis; conditions: ATCC 60193, 24 h

| Compound | MIC90 (Candida tropicalis [1]) [µg/mL] | MIC90 (Clavispora lusitaniae [2]) [µg/mL] | MIC90 (Clavispora lusitaniae [3]) [µg/mL] | MIC90 (Clavispora lusitaniae [4]) [µg/mL] | MIC90 (Clavispora lusitaniae [5]) [µg/mL] | MIC90 (Clavispora lusitaniae [6]) [µg/mL] | MIC90 (Clavispora lusitaniae [7]) [µg/mL] | MIC90 (Candida albicans [8]) [µg/mL] | MIC90 (Nakaseomyces glabratus [9]) [µg/mL] | MIC90 (Nakaseomyces glabratus [10]) [µg/mL] | MIC90 (Nakaseomyces glabratus [11]) [µg/mL] | MIC90 (Nakaseomyces glabratus [12]) [µg/mL] | MIC90 (Nakaseomyces glabratus [13]) [µg/mL] | MIC90 (Candida albicans [14]) [µg/mL] | MIC90 (Candida albicans [15]) [µg/mL] | MIC90 (Candida albicans [16]) [µg/mL] | MIC90 (Candida albicans [17]) [µg/mL] | MIC90 (Candida albicans [18]) [µg/mL] | MIC90 (Candida albicans [19]) [µg/mL] | MIC90 (Candida albicans [20]) [µg/mL] | also measured |
| --- | --- | --- | --- | --- | --- | --- | --- | --- | --- | --- | --- | --- | --- | --- | --- | --- | --- | --- | --- | --- | --- |
| C/C=C/CNC(=N)NCCCCCCCCN1CCCCCOC(=O)CCNC(=N)NC1=O.O=C(O)C(F)(F)F | 16 | 4 | 8 | 8 | 4 | 4 | 8 | 4 | 32 | 64 | 64 | 32 | 32 | 16 | 16 | 16 | 16 | 8 | 8 | 16 | MIC90 (Candida albicans [21]): 8 µg/mL; MIC90 (Nakaseomyces glabratus [22]): 32 µg/mL; MIC90 (Kluyveromyces marxianus): 16 µg/mL; MIC90 (Candida tropicalis [23]): 16 µg/mL; MIC90 (Candida parapsilosis): 8 µg/mL; MIC90 (Pichia kudriavzevii): 32 µg/mL; MIC90 [24]: 8 µg/mL; MIC90 (Candida albicans [25]): 16 µg/mL |
| C/C=C/CNC(=N)NCCCCCCCCN1CCCCOc2ccccc2CNC(=N)NC1=O.O=C(O)C(F)(F)F | 16 | 16 | 8 | 16 | 8 | 8 | 8 | 8 | 64 | 64 | 64 | 64 | 64 | 16 | 16 | 8 | 16 | 8 | 8 | 16 | MIC90 (Candida albicans [21]): 16 µg/mL; MIC90 (Nakaseomyces glabratus [22]): 64 µg/mL; MIC90 (Kluyveromyces marxianus): 4 µg/mL; MIC90 (Candida tropicalis [23]): 8 µg/mL; MIC90 (Candida parapsilosis): 8 µg/mL; MIC90 (Pichia kudriavzevii): 32 µg/mL; MIC90 [24]: 16 µg/mL; MIC90 (Candida albicans [25]): 16 µg/mL |
| C/C=C/CNC(=N)NCCCCCCCCN1CCCCCCOc2ccccc2CNC(=N)NC1=O.O=C(O)C(F)(F)F | 10 | 5 | 5 | 5 | 5 | 5 | 5 | 5 | 36 | 40 | 36 | 40 | 36 | 10 | 10 | 5 | 10 | 5 | 5 | 10 | MIC90 (Candida albicans [21]): 9 µg/mL; MIC90 (Nakaseomyces glabratus [22]): 16 µg/mL; MIC90 (Kluyveromyces marxianus): 2 µg/mL; MIC90 (Candida tropicalis [23]): 1 µg/mL; MIC90 (Candida parapsilosis): 2 µg/mL; MIC90 (Pichia kudriavzevii): 4 µg/mL; MIC90 [24]: 2 µg/mL; MIC90 (Candida albicans [25]): 4 µg/mL |
